Bioassay records as filed in PubChem BioAssay.
An excerpt weighted towards active compounds, which were near 1.4% of everything screened.
PG9 Ab binder = binds the HIV-1 gp120 antibody PG9; inhibition, % at 6.7 µM; TR-FRET gp120-PG9 antibody binding; actives 0.43% (n = 360,000); in the data active = inhibition above about 8.5%
NR2E3 ag-1 = human photoreceptor-specific nuclear receptor agonism | Q9Y5X4 | CHO-S Gal4-NCOR/VP16-NR2E3 two-hybrid, luciferase | inhibition of corepressor binding, % at 3.98 µM | actives 0.35% (n = 360,000);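 active = inhibition above the mean of all tested compounds plus 3 SD, cut at about 70% in these data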;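 also: 0% = DMSO with NR2E3 transfected cells and 100% = cells lacking NR2E3 construct; higher means lower luciferase signal from less NR2E3 corepressor binding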
NR1D1 modulator = modulates human Rev-erb alpha binding to DNA | actives 0.79% (n = 370,000) | Rev-erbα–FITC-DNA binding, fluorescence polarization, 90 min | P20393 | AID 1259318 | activity, % at 10 µM;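 active = activity above about 14%, limit read from the data; passing the limit was not always enough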;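 also: 0% = DMSO wells with 35 nM protein and 100% = DMSO wells with 750 nM protein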
Target sequence (P20393 whole entry, looked up): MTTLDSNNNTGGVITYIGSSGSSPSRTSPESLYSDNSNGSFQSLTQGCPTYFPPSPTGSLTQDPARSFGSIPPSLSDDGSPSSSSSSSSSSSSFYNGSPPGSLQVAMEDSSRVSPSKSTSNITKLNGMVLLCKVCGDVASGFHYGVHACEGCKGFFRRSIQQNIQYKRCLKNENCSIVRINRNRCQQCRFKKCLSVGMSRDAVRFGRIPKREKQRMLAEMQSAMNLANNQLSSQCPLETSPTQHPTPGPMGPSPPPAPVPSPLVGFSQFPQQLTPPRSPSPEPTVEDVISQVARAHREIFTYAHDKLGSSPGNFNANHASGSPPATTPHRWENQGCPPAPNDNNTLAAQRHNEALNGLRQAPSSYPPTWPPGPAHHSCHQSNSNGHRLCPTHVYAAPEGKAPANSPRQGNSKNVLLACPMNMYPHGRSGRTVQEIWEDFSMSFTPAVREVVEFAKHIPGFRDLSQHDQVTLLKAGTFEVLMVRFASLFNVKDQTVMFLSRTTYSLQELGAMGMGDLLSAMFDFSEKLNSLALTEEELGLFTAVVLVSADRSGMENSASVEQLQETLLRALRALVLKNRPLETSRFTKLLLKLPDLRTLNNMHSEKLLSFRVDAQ
NR2E3 ag-2 = activates human photoreceptor nuclear receptor NR2E3 | Q9Y5X4 | GST-NR2E3/biotin-RetCOR TR-FRET, 1536-well | inhibition of corepressor binding, % at 4.78 µM | actives 0.12% (n = 320,000) | AID 2300;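 active = percent inhibition above the cutoff of mean plus 3 SD of all tested compounds, set per screening campaign, cut at about 20% in these data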;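 also: 0% = DMSO wells and 100% = biotin wells as full block of FRET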
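System: GST-tagged NR2E3 plus biotinylated RetCOR corepressor; Buffer or medium: pH 7.5 Tris-based buffer; Probe or stimulus: RetCOR corepressor, biotinylated, 7 nM; Doses: compound at 4.8 µM, single dose; Schedule: 5 h incubation at 4 °C; Technique: time-resolved FRET; Evaluation: percent inhibition of TR-FRET ratio; Replication: one well per compound, singlicate testing.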
PG9 bind confirm = PG9 antibody binding, confirmed; inhibition, % at 6.7 µM; TR-FRET PG9 antibody binding, biochemical; actives 90% (n = 1,500); AID 651571; shares compounds with PG9 Ab binder; in the data active = inhibition above about 9%
PGV04 Ab binding = PGV04 control antibody binding, counter-screen | TR-FRET PGV04 antibody-gp120 binding, biochemical | actives 95% (n = 1,500) | AID 651604 | inhibition, % at 6.7 µM | shares compounds with PG9 Ab binder; in the data active = inhibition above about 9.5%
PG9 binder DR = small molecules binding HIV-1 gp120 antibody PG9; IC50, µM; TR-FRET PG9 antibody-gp120 binding inhibition; shares compounds with PG9 Ab binder; 95 tested, under 10 active; AID 651848; in the data active = IC50 below about 10 µM
PGV04 binding DR = PGV04 binding, dose response counter-screen; shares compounds with PG9 Ab binder; TR-FRET binding to control antibody PGV04; IC50, µM; actives 20% (n = 95); AID 651937
PG126 binding DR = PG126 binding, dose response counter-screen | shares compounds with PG9 Ab binder | TR-FRET binding to antibody PG126, counterscreen | IC50, µM | actives 20% (n = 95) | AID 651939
Rev-erbA confirm = Rev-erb alpha (human) modulation, hit confirmation | Rev-erb alpha FITC-DNA binding, fluorescence polarization, 90 min | actives 61% (n = 3,000) | shares compounds with NR1D1 modulator | activation, % at 25 µM;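 active = activation at or above a set limit, or at least 3 SD above the negative control mean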;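 also: 0% = 35 nM protein with DMSO and 100% = 750 nM protein high control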
RORg counter = affects RORgamma DNA binding in a Rev-erb alpha counter-screen; shares compounds with NR1D1 modulator; purified RORgamma protein-FITC-DNA binding, fluorescence polarization; IC50, µM; actives 8% (n = 910);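 active = Compounds whose fitted half-maximal concentration for disrupting protein-DNA binding is below 10 micromolar; the record names Rev-erb in its text, so the target is in doubt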
An asterisk follows results filed as active. Rule as the data show it, unless noted: active = IC50 below about 9 µM; inactive = the rest.

For Cc1cc(-n2c(SCC(=O)Nc3ccc(F)c(F)c3)nc3n[nH]c(C)c3c2=N)ccc1Cl the results were PG9 Ab binder 21.4*, NR2E3 ag-1 14.4, NR1D1 modulator 50.6*, NR2E3 ag-2 1.3, PG9 bind confirm 6.4, PGV04 Ab binding 8.5 and Rev-erbA confirm 27.2*.
`O=C(c1cccnc1Cl)N1CCC(Oc2cccnc2)CC1` gave NR1D1 modulator -8.7.
For O=S1(=O)C=CCN1Cc1cn(Cc2cccc(C(F)(F)F)c2)nn1 the results were NR1D1 modulator -2.3.
For N#Cc1cc2c(nc1SCc1ccccc1)CCCC2 the results were PG9 Ab binder 36.1*, NR2E3 ag-1 0.3, NR1D1 modulator 27.5*, NR2E3 ag-2 0.0, PG9 bind confirm 44.2*, PGV04 Ab binding 75.7* and Rev-erbA confirm 20.9*.
For COc1ccc2oc(C(=O)NCCc3ccccc3)c(C)c2c1 the results were PG9 Ab binder 0.7, NR2E3 ag-1 -80.2, NR1D1 modulator 0.3 and NR2E3 ag-2 0.1.
Cn1c(SCC(=O)Nc2ccccc2)nc2c([nH]c3ccccc32)c1=O was read as PG9 Ab binder 8.8*, NR2E3 ag-1 -17.4, NR1D1 modulator 21.0*, NR2E3 ag-2 4.6, PG9 bind confirm 7.2, PGV04 Ab binding 13.8* and Rev-erbA confirm 16.0*.
`NC1=NC(=Nc2cccc(S(N)(=O)=O)c2)c2ccccc21` gave PG9 Ab binder -1.6, NR2E3 ag-1 -45.3, NR1D1 modulator -0.7 and NR2E3 ag-2 -4.1.
COC(=O)[C@H](CC(C)C)N(CCCc1cn(Cc2ccc(C)cc2)nn1)S(=O)(=O)c1ccccc1Br was read as NR1D1 modulator -0.1.
For Cc1cc(-n2c(SCC(=O)NCc3cccs3)nc3n[nH]c(C)c3c2=N)ccc1Cl the results were PG9 Ab binder 37.8*, NR2E3 ag-1 19.4, NR1D1 modulator 43.2*, NR2E3 ag-2 -0.3, PG9 bind confirm 33.0*, PGV04 Ab binding 43.8* and Rev-erbA confirm 28.2*.
For C(=C\c1ccccc1)/CSc1nnc(Cc2cccs2)n1-c1ccccc1 the results were NR1D1 modulator 0.5.
Screening Cc1cc(C)c2cc(C#N)c(NCCNC(=O)c3ccccc3)nc2c1 returned PG9 Ab binder 28.6*, NR1D1 modulator 17.7*, PG9 bind confirm 24.6*, PGV04 Ab binding 31.6* and Rev-erbA confirm 15.4*.
O=C(Cn1cnc2sc(-c3ccccc3)cc2c1=O)NCCc1ccccc1 was read as PG9 Ab binder 9.1*, NR2E3 ag-1 -3.0, NR1D1 modulator 65.1*, NR2E3 ag-2 -2.8, PG9 bind confirm 39.8*, PGV04 Ab binding 60.0* and Rev-erbA confirm 28.3*.
Screening CCOC(=O)c1ccc2nc(NC(C)=O)sc2c1 returned PG9 Ab binder 0.7, NR2E3 ag-1 -103.7, NR1D1 modulator 2.8 and NR2E3 ag-2 3.9.
For CC1C=CC=CCCC=CC=CC=CC=CC(OC2O[C@H](C)[C@@H](O)[C@H](N)[C@@H]2O)CC(O)C(C(=O)O)C(O)CC(=O)CC(O)C(O)CCC(O)CC(O)CC(O)CC(=O)OC(C)C(C)C1O (stereo partly specified) the results were NR1D1 modulator -0.8.
For Cc1sc2nc(-c3cccnc3)[nH]c(=O)c2c1-c1ccccc1 the results were PG9 Ab binder 0.1, NR2E3 ag-1 -6.0, NR1D1 modulator -3.3 and NR2E3 ag-2 6.2.
`Cc1cc(NC(=O)CSc2nc3c(c(-c4cccnc4)c2C#N)CCC3)no1` gave PG9 Ab binder 20.5*, NR2E3 ag-1 -25.3, NR1D1 modulator 40.7*, NR2E3 ag-2 -1.5, PG9 bind confirm 31.8*, PGV04 Ab binding 65.9* and Rev-erbA confirm 38.7*.
For O=c1[nH]cnc2c1sc1nc3c(c(-c4ccc(Cl)cc4)c12)CCC3 the results were PG9 Ab binder 11.0*, NR2E3 ag-1 -22.0, NR1D1 modulator 39.1*, NR2E3 ag-2 -2.4, PG9 bind confirm 27.6*, PGV04 Ab binding 15.7*, PG9 binder DR inactive, PGV04 binding DR 6.41*, PG126 binding DR 8.61* and Rev-erbA confirm 10.2.
Cc1cc(C)c2nc(SCC(=O)Nc3cc(C)on3)c(C#N)cc2c1 was read as PG9 Ab binder 28.4*, NR2E3 ag-1 2.6, NR1D1 modulator 103.5*, NR2E3 ag-2 -0.1, PG9 bind confirm 51.7*, PGV04 Ab binding 75.2*, Rev-erbA confirm 67.6* and RORg counter inactive.
`Cc1cccc2cc(C#N)c(SCC(=O)NCc3cccs3)nc12` gave PG9 Ab binder 42.5*, NR2E3 ag-1 20.4, NR1D1 modulator 86.6*, NR2E3 ag-2 -6.9, PG9 bind confirm 49.7*, PGV04 Ab binding 74.8*, Rev-erbA confirm 60.8* and RORg counter inactive.
Screening Cc1sc2nc(SC(C)C)nc(N)c2c1C returned PG9 Ab binder 10.6*, NR2E3 ag-1 -2.8, NR1D1 modulator 48.5*, NR2E3 ag-2 -0.2, PG9 bind confirm 8.8*, PGV04 Ab binding 13.4*, Rev-erbA confirm 40.7* and RORg counter >40.
For O=C1c2cccc3cccc(c23)C(=O)N1Cc1ccccc1 the results were PG9 Ab binder 50.9*, NR2E3 ag-1 13.9, NR1D1 modulator 35.9*, NR2E3 ag-2 10.1, PG9 bind confirm 60.4*, PGV04 Ab binding 68.6* and Rev-erbA confirm 12.8.
`Cn1nnnc1Sc1ncnc2scc(-c3ccc(F)cc3)c12` gave PG9 Ab binder 1.6, NR2E3 ag-1 36.9, NR1D1 modulator -0.6 and NR2E3 ag-2 0.7.
Cc1sc2nc(Cc3ccccc3)[nH]c(=O)c2c1-c1ccccc1 was read as PG9 Ab binder 34.7*, NR2E3 ag-1 7.5, NR1D1 modulator 69.7*, NR2E3 ag-2 14.2, PG9 bind confirm 44.2*, PGV04 Ab binding 65.1*, Rev-erbA confirm 87.2* and RORg counter inactive.
`COC(=O)c1ccc2nc(NC(=O)CCS(=O)(=O)c3ccccc3)sc2c1` gave PG9 Ab binder 14.9*, NR2E3 ag-1 -6.4, NR1D1 modulator 43.4*, NR2E3 ag-2 5.7, PG9 bind confirm 24.7*, PGV04 Ab binding 35.8* and Rev-erbA confirm 17.9*.
